# Test results published in PMC7194111 (Virology, 2020).
# pEC50: −log10 of the molar value. Where two headings read alike, the source gives them in different places.
# Tests used:
# [1] = system: ZIKV; conditions: ref Adcock et al., 2017; cited from earlier work
# [2] = system: ZIKV; assay: Anti-ZIKV assay; format: cell-based, Zika virus; conditions: for pEC50: Zika virus
# Procedure, shortened: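 Cells seeded at 2 × 10^5/well and pretreated 2 h with serial dilutions of test compound (DMSO stock diluted in medium). Infected with ZIKV (Asian strain KU963796) at MOI 0.1 for 2 h, then incubated to 48 hpi at 37 °C, 5% CO2 in DMEM. Cellular vRNA measured by SYBR Green qRT-PCR using the 2^-ΔΔCT method normalized to GAPDH. EC50 is the concentration reducing viral yield by 50%.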
# [3] = Cytotoxicity measurement; format: cell-based; conditions: human, A549 cells
# Procedure, shortened: (§1)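 Cells seeded at 6 × 10^3/well and exposed to a range of test compound concentrations (DMSO stock diluted in medium) for 48 h; controls received equal-volume DMSO. 10% CCK8 reagent added for 1 h, then absorbance read at 450 nm. CC50 taken as the concentration lowering viability by 50%.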
# [4] = Cytotoxicity measurement; format: cell-based; conditions: African green monkey, Vero cells
# Procedure, shortened: as §1
# [5] = Cytotoxicity measurement; format: cell-based; conditions: human, Huh7 cells
# Procedure, shortened: as §1
# [6] = target: ZIKV NS5 RdRp (Zika virus, UniProt A0A024B7W1); assay: In vitro RNA polymerase assay; format: biochemical; conditions: recombinant ZIKV NS5, serial dilutions
# Sequence of ZIKV NS5 RdRp (A0A024B7W1 2521-3423 limits assumed): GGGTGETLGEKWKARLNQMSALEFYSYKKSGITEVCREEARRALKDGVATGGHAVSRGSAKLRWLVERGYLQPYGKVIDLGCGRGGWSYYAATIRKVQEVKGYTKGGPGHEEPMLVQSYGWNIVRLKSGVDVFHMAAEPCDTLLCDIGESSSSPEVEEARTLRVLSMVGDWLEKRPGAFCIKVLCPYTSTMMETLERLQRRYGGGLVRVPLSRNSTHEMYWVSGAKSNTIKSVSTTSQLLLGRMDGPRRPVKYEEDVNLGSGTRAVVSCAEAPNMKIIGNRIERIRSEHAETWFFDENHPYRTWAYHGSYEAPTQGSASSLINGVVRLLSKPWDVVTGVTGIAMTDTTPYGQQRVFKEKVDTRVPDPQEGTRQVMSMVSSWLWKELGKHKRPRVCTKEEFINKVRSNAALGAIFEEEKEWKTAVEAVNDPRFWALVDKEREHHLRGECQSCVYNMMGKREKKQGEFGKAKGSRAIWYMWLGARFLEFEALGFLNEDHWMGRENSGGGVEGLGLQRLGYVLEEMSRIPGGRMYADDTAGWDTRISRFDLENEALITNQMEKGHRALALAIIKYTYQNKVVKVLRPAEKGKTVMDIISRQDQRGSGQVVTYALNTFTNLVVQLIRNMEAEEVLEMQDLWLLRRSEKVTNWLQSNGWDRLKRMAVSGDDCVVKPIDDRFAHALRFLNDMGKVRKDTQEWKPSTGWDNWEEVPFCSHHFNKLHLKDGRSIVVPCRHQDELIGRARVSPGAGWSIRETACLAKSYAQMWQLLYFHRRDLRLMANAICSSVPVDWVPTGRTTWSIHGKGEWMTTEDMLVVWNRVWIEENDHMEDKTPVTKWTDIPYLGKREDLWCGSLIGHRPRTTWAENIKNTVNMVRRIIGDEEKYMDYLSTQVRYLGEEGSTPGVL
# [7] = system: ZIKV; assay: Plaque forming assay; format: cell-based, Zika virus
# Procedure, shortened: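 Supernatants from ZIKV-infected, compound-treated cultures were put on overnight Vero monolayers (2 × 10^5 cells/well) for 2 h at 37 °C. Inoculum replaced with plaque medium containing 1% methylcellulose. After 7 days, cells fixed and stained with 4% formaldehyde and 0.5% crystal violet.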
# [8] = system: ZIKV; assay: Lethal ZIKV challenge in AG6 mice; format: in vivo
# Procedure, shortened: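 AG6 mice aged 4–5 weeks (13–15 g, n = 6/group) were infected with 3.3 × 10^6 PFU ZIKV via footpad. Dosed intragastrically at 1, 5 or 10 mg/kg (DMSO stock in 0.5% carboxymethyl cellulose) or vehicle for 14 days. Survival and body weight tracked to 14 dpi. Retro-orbital blood at 1, 3, 7 dpi: vRNA copies by qRT-PCR against a standard curve. Brain/liver vRNA by RT-qPCR; H&E histology. One-way ANOVA with Dunnett's test.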
# [9] = system: ZIKV; assay: Viral protein by western blotting and immunofluorescence in Vero cells; format: cell-based, Zika virus
# Procedure, shortened: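 Vero cells infected with ZIKV at MOI 0.1 and treated with test compound or DMSO. At 48 hpi: fixed in 4% paraformaldehyde (15 min), permeabilized with 0.2% Triton X-100 (5 min), blocked in 5% BSA (30 min). Stained overnight at 4 °C with pan-flavivirus envelope mAb 4G2, then fluorescent secondary for 30 min at RT. Nuclei stained with DAPI; imaged by confocal microscopy.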
# [10] = system: ZIKV; assay: Time-of-addition assay; format: cell-based, Zika virus; conditions: 1 μM, added between -2 and 10 hpi, Vero cells, read at 48 hpi
# [11] = system: ZIKV; assay: Time-of-removal assay; format: cell-based, Zika virus
# Procedure, shortened: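 ZIKV-infected Vero cells received 1 μM test compound or DMSO at 6 hpi, with vRNA sampled every 3 h up to 24 hpi. Alternatively, treatment started at 24 hpi, with sampling every 6 h for a further 12 h. vRNA by SYBR Green qRT-PCR normalized to GAPDH. E and NS5 protein by western blot of cell lysates (SDS-PAGE, PVDF, overnight primary antibody at 4 °C, ECL), with GAPDH detected.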
# [12] = system: ZIKV; assay: ZIKV strand specific RNA by qRT-PCR; format: cell-based; conditions: Zika virus, Vero
# [13] = 1 μM added at 6 hpi, after 24 h of viral infection, western blot intensity
compound,measurement,setting,value
"Cc1c(-c2ccc(-c3ccccc3F)cc2)nc2ccc(F)cc2c1C(=O)O [Brequinar, reference compound]",pEC50,[1],7.10
same,SI (selectivity index),[2]; A549 cells,>1086
same,SI (selectivity index),[2]; Huh7 cells,>8333
same,SI (selectivity index),[2]; Vero cells,>2272
same,pEC50,[2]; A549,7.34
same,pEC50,[2]; Huh-7,8.22
same,pEC50,[2]; Vero,7.66
same,CC50 at 48 h,[3],> 50 µM
same,CC50 at 48 h,[4],> 50 µM
same,CC50 at 48 h,[5],> 50 µM
O[C@H]1[C@H]2c3cc4c(cc3CN3CCC(=C[C@@H]1O)[C@H]23)OCO4 [Lycorine],RdRp activity,[6],directly inhibited RdRp activity in a dose-dependent manner
same,Inhibition of plaque formation,[7]; 0.5 μM,partially
same,Inhibition of plaque formation,[7]; 5 μM,completely
same,SI (selectivity index),[2]; A549 cells,19.5
same,SI (selectivity index),[2]; Huh7 cells,20
same,SI (selectivity index),[2]; Vero cells,54
same,pEC50,[2]; A549,6.66
same,pEC50,[2]; Huh-7,6.66
same,pEC50,[2]; Vero,6.41
same,Brain histopathology (H&E),[8]; 1 mg/kg,brain tissue lesions were similar to those in the ZIKV group
same,Liver histopathology (H&E),[8]; 1 mg/kg,inflammatory response of the cells was obvious
same,Reduction of vRNA of brain tissue,[8]; 1 mg/kg,not significant difference
same,Reduction of vRNA of liver,[8]; 1 mg/kg,not significant difference
same,Survival rate,"[8]; 1 mg/kg intragastric, 14 days",33%
same,Brain histopathology (H&E),[8]; 5 mg/kg,significantly reduced the ZIKV-induced inflammatory response
same,Reduction of vRNA of brain tissue,[8]; 5 mg/kg,about one order of magnitude
same,Reduction of vRNA of liver,[8]; 5 mg/kg,"about one and half order of magnitude, respectively"
same,Survival rate,"[8]; 5 mg/kg intragastric, 14 days",66%
same,Brain histopathology (H&E),[8]; 10 mg/kg,significantly reduced the ZIKV-induced inflammatory response
same,Reduction of vRNA of brain tissue,[8]; 10 mg/kg,about three orders of magnitude
same,Survival (protection against ZIKV infection-induced death),"[8]; 10 mg/kg intragastric, 14 days, ZIKV group 100% mortality",83%
same,Liver histopathology (H&E),"[8]; 10 mg/kg, compared to 5 mg/kg group",significantly reduced liver damage
same,vRNA levels in blood versus ZIKV group,"[8]; 1, 3 and 7 dpi",one order of magnitude lower
same,Body weight changes,"[8]; weight loss from 5 dpi, 0 to 14 dpi",recovered until 9 or 10 dpi
same,ZIKV protein (western blotting),[9]; 0.01 to 10 μM,dose-dependent reduction in the ZIKV protein
same,ZIKV envelope biosynthesis (immunofluorescence),[9]; 48 hpi,significantly reduced
same,"vRNA and viral progeny particle load, time-of-addition",[10],strongest ability to decrease the vRNA and viral progeny particle load
same,CC50 at 48 h,[3],4.29 µM
same,vRNA synthesis,"[11]; 1 μM added at 6 hpi, Vero cells, monitored up to 24 hpi",fully abrogated vRNA synthesis
same,NS5 protein reduction,[11]; [13],89%
same,Virus E protein reduction,[11]; [13],52%
same,Viral E and NS5 protein reduction,[11]; 1 μM added at 24 hpi,no significant difference
same,vRNA,"[11]; 1 μM added at 24 hpi, monitored for additional 12 h",no effect on vRNA
same,CC50 at 48 h,[4],21 µM
same,CC50 at 48 h,[5],4.4 µM
same,inhibition at 1 µM,[12]; read-out: Inhibition of negative-sense vRNA synthesis,~95%
same,inhibition at 1 µM,[12]; read-out: Inhibition of positive-sense vRNA synthesis,~93%
